Assay results from ChEMBL document CHEMBL3526002, “Tissue distribution and identification of radioactivity components at elimination phase after oral administration of [¹⁴C]CS-1036, an α-amylase inhibitor, to rats” (Drug Metab Dispos, 2013).

Columns and labels:
Set-up in all cases: dose 5 mg/kg, dosed compound name [14C]CS-1036, route oral
Conditions in all cases: in vivo
[1] = test system: Kidney; test: Drug uptake in albino F344/DuCrlCrlj rat kidney assessed as ng equivalent of CS-1036 at 5 mg/kg, po after 336 hrs by liquid scintillation counting; format: ADME, organism-based
[2] = test system: Cerebellum; test: Drug uptake in albino F344/DuCrlCrlj rat cerebellum at 5 mg/kg, po after 4 hrs by liquid scintillation counting; format: ADME, organism-based
[3] = test system: Cerebrum; test: Drug uptake in albino F344/DuCrlCrlj rat cerebrum assessed as ng equivalent of CS-1036 at 5 mg/kg, po after 168 hrs by liquid scintillation counting; format: ADME, organism-based
How it was run: (§1)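 Single oral [14C]CS-1036 at 5 mg/kg was given to male rats (159–167 g; n = 3). Cerebrum was collected after aortic bleeding at 1, 4, 8, 24, 72, 168 or 336 h, weighed, and homogenized in 2 volumes of saline. A 0.5 ml aliquot was solubilized in Soluene-350 and counted by LSC with external-standard correction. Results are in ng equivalent/g tissue from specific activity and sample weight.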

[4] = test system: Spleen; test: Drug uptake in albino F344/DuCrlCrlj rat spleen assessed as ng equivalent of CS-1036 at 5 mg/kg, po after 1 hr by liquid scintillation counting; format: ADME, organism-based
[5] = Drug uptake in albino F344/DuCrlCrlj rat trachea assessed as ng equivalent of CS-1036 at 5 mg/kg, po after 24 hrs by liquid scintillation counting; format: ADME, organism-based
[6] = test system: Plasma; test: Drug uptake in albino F344/DuCrlCrlj rat plasma at 5 mg/kg, po after 8 hrs by liquid scintillation counting; format: ADME, organism-based
[7] = test system: Cerebrum; test: Drug uptake in albino F344/DuCrlCrlj rat cerebrum assessed as ng equivalent of CS-1036 at 5 mg/kg, po after 4 hrs by liquid scintillation counting; format: ADME, organism-based; how it was run: as §1
[8] = Drug uptake in albino F344/DuCrlCrlj rat trachea assessed as ng equivalent of CS-1036 at 5 mg/kg, po after 168 hrs by liquid scintillation counting; format: ADME, organism-based
[9] = test system: Kidney; test: Drug uptake in albino F344/DuCrlCrlj rat kidney assessed as ng equivalent of CS-1036 at 5 mg/kg, po after 72 hrs by liquid scintillation counting; format: ADME, organism-based
[10] = test system: Lung; test: Drug uptake in albino F344/DuCrlCrlj rat lung at 5 mg/kg, po after 24 hrs by liquid scintillation counting; format: ADME, organism-based
[11] = test system: Pancreas; test: Drug uptake in albino F344/DuCrlCrlj rat pancreas at 5 mg/kg, po after 168 hrs by liquid scintillation counting; format: ADME, organism-based
[12] = test system: Plasma; test: Drug uptake in albino F344/DuCrlCrlj rat plasma assessed as ng equivalent of CS-1036 at 5 mg/kg, po after 72 hrs by liquid scintillation counting; format: ADME, organism-based
[13] = test system: Cerebrum; test: Drug uptake in albino F344/DuCrlCrlj rat cerebrum assessed as ng equivalent of CS-1036 at 5 mg/kg, po after 72 hrs by liquid scintillation counting; format: ADME, organism-based; how it was run: as §1
[14] = test system: Adrenal gland; test: Drug uptake in albino F344/DuCrlCrlj rat adrenal gland at 5 mg/kg, po after 24 hrs by liquid scintillation counting; format: ADME, organism-based
[15] = test system: Liver; test: Drug uptake in albino F344/DuCrlCrlj rat liver at 5 mg/kg, po after 72 hrs by liquid scintillation counting; format: ADME, organism-based
[16] = test system: Liver; test: Drug uptake in albino F344/DuCrlCrlj rat liver assessed as ng equivalent of CS-1036 at 5 mg/kg, po after 24 hrs by liquid scintillation counting; format: ADME, organism-based
[17] = test system: Lung; test: Drug uptake in albino F344/DuCrlCrlj rat lung at 5 mg/kg, po after 72 hrs by liquid scintillation counting; format: ADME, organism-based
[18] = test system: Kidney; test: Drug uptake in albino F344/DuCrlCrlj rat kidney at 5 mg/kg, po after 72 hrs by liquid scintillation counting; format: ADME, organism-based
[19] = Drug uptake in albino F344/DuCrlCrlj rat eyeball assessed as ng equivalent of CS-1036 at 5 mg/kg, po after 72 hrs by liquid scintillation counting; format: ADME, organism-based
[20] = Drug uptake in albino F344/DuCrlCrlj rat pituitary gland at 5 mg/kg, po after 72 hrs by liquid scintillation counting; format: ADME, organism-based
[21] = Drug uptake in albino F344/DuCrlCrlj rat skeletal muscle assessed as ng equivalent of CS-1036 at 5 mg/kg, po after 8 hrs by liquid scintillation counting; format: ADME, organism-based, Muscle tissue
[22] = Drug uptake in albino F344/DuCrlCrlj rat fat at 5 mg/kg, po after 168 hrs by liquid scintillation counting; format: ADME, organism-based, Adipose tissue
How it was run: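 Male F344/DuCrlCrlj rats (bought at 7 weeks, acclimatized 5–6 days; 159–167 g; n = 3 per time point) received a single oral dose of [14C]CS-1036 at 5 mg/kg. White adipose tissue was collected after abdominal aortic bleeding at 1, 4, 8, 24, 72, 168 or 336 h. Samples were counted by LSC with external-standard efficiency correction. Results were converted to ng equivalents per g from specific activity and sample weight.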

[23] = test system: Large intestine; test: Drug uptake in albino F344/DuCrlCrlj rat large intestine at 5 mg/kg, po after 1 hr by liquid scintillation counting; format: ADME, organism-based
[24] = Drug uptake in albino F344/DuCrlCrlj rat bone marrow at 5 mg/kg, po after 168 hrs by liquid scintillation counting; format: ADME, organism-based
[25] = test system: Cerebellum; test: Drug uptake in albino F344/DuCrlCrlj rat cerebellum at 5 mg/kg, po after 168 hrs by liquid scintillation counting; format: ADME, organism-based
[26] = Drug uptake in albino F344/DuCrlCrlj rat trachea at 5 mg/kg, po after 24 hrs by liquid scintillation counting; format: ADME, organism-based
[27] = Drug uptake in albino F344/DuCrlCrlj rat urinary bladder assessed as ng equivalent of CS-1036 at 5 mg/kg, po after 168 hrs by liquid scintillation counting; format: ADME, organism-based
[28] = Drug uptake in albino F344/DuCrlCrlj rat testis at 5 mg/kg, po after 168 hrs by liquid scintillation counting; format: ADME, organism-based
[29] = test system: Cerebellum; test: Drug uptake in albino F344/DuCrlCrlj rat cerebellum at 5 mg/kg, po after 336 hrs by liquid scintillation counting; format: ADME, organism-based
[30] = Drug uptake in albino F344/DuCrlCrlj rat bone marrow at 5 mg/kg, po after 8 hrs by liquid scintillation counting; format: ADME, organism-based
[31] = test system: Kidney; test: Drug uptake in albino F344/DuCrlCrlj rat kidney at 5 mg/kg, po after 8 hrs by liquid scintillation counting; format: ADME, organism-based
[32] = test system: Small intestine; test: Drug uptake in albino F344/DuCrlCrlj rat small intestine assessed as ng equivalent of CS-1036 at 5 mg/kg, po after 1 hr by liquid scintillation counting; format: ADME, organism-based
[33] = test system: Kidney; test: Drug uptake in albino F344/DuCrlCrlj rat kidney assessed as ng equivalent of CS-1036 at 5 mg/kg, po after 8 hrs by liquid scintillation counting; format: ADME, organism-based
[34] = test system: Small intestine; test: Drug uptake in albino F344/DuCrlCrlj rat small intestine assessed as ng equivalent of CS-1036 at 5 mg/kg, po after 24 hrs by liquid scintillation counting; format: ADME, organism-based
[35] = test system: Cerebrum; test: Drug uptake in albino F344/DuCrlCrlj rat cerebrum assessed as ng equivalent of CS-1036 at 5 mg/kg, po after 8 hrs by liquid scintillation counting; format: ADME, organism-based; how it was run: as §1

C[C@H]1O[C@@H](O[C@H]2[C@H](O)[C@@H](O)[C@@H](O[14C@H]3[14C@H](O)[14CH2]N[14C@@H]3[14CH2]O)O[C@@H]2CO)[C@H](O)[C@@H](O)[C@@H]1O
Radiolabel recovery [1]: 4.9 ngequiv/g
Radiolabel recovery [2]: 11.2 ngequiv/g
Radiolabel recovery [3]: 3.11 ngequiv/g
Radiolabel recovery [4]: 57.2 ngequiv/g
Radiolabel recovery [5]: 7.1 ngequiv/g
Radiolabel recovery [6]: 27.7 ngequiv/ml
Radiolabel recovery [7]: 1.4 ngequiv/g
Radiolabel recovery [8]: 10.4 ngequiv/g
Radiolabel recovery [9]: 29.7 ngequiv/g
Radiolabel recovery [10]: 72 ngequiv/g
Radiolabel recovery [11]: 79.2 ngequiv/g
Radiolabel recovery [12]: 8 ngequiv/ml
Radiolabel recovery [13]: 4.88 ngequiv/g
Radiolabel recovery [14]: 81.8 ngequiv/g
Radiolabel recovery [15]: 446 ngequiv/g
Radiolabel recovery [16]: 37 ngequiv/g
Radiolabel recovery [17]: 51.3 ngequiv/g
Radiolabel recovery [18]: 77.9 ngequiv/g
Radiolabel recovery [19]: 1.72 ngequiv/g
Radiolabel recovery [20]: 22.1 ngequiv/g
Radiolabel recovery [21]: 11.2 ngequiv/g
Radiolabel recovery [22]: 130 ngequiv/g
Radiolabel recovery [23]: 1070 ngequiv/g
Radiolabel recovery [24]: 47 ngequiv/g
Radiolabel recovery [25]: 7.12 ngequiv/g
Radiolabel recovery [26]: 43.2 ngequiv/g
Radiolabel recovery [27]: 6.6 ngequiv/g
Radiolabel recovery [28]: 9.95 ngequiv/g
Radiolabel recovery [29]: 5.41 ngequiv/g
Radiolabel recovery [30]: 75 ngequiv/g
Radiolabel recovery [31]: 1320 ngequiv/g
Radiolabel recovery [32]: 86500 ngequiv/g
Radiolabel recovery [33]: 1970 ngequiv/g
Radiolabel recovery [34]: 7.5 ngequiv/g
Radiolabel recovery [35]: 1.44 ngequiv/g
